The values below come from ChEMBL document CHEMBL4024790 (J Med Chem, 2018).

Series [1] is described as follows: 1-octanol/phosphate buffer solution partition coefficient, log D of the compound at pH 7.4 after 1 hr by LC-MS/MS method. It counts as physicochemical.
The species named for series [2] is Rattus norvegicus.
For series [3], the system named is Rattus norvegicus. Kind of series: Toxicity in rat assessed as effect on vasculature at 5 to 250 mg/kg/day, po up to 15 days by microscopic method. The format is organism-based. The settings on record: in vivo, 360 h.
Series [4] can be described thus: Apparent intrinsic clearance in human liver microsomes. It counts as ADME, microsome. The conditions noted are these: read-out: CLH(app). In general terms: Liver microsomes are vesicles of endoplasmic reticulum, rich in cytochrome P450 enzymes.
In series [5] the test system is Rattus norvegicus. Description: Cardiotoxicity in rat at 5 to 250 mg/kg/day, po up to 15 days by microscopic method. The format is toxicity, organism-based. The conditions noted are these: in vivo, 360 h. A digest of the protocol: (§1)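 Exploratory rat toxicity study, oral dosing at 5, 50 and 250 mg/kg/day for up to 15 days, with microscopic examination of heart and vasculature and measurement of plasma and brain exposure.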

In series [6] the target is cGMP-specific 3',5'-cyclic phosphodiesterase (Homo sapiens, UniProt O76074). Description: Inhibition of PDE5A1 (unknwon origin) using [3H]cGMP as substrate after 30 mins by SPA.
Another series deals with Canis familiaris. Description: Cardiotoxicity in dog assessed as arteriopathy in arteries at >= 20 mg/kg/day, po for 14 days by microscopic method. It counts as toxicity, organism-based, Canis lupus familiaris. The conditions noted are these: in vivo, 336 h.
Another series relates to Brain. Description: Drug uptake in rat brain at 5 to 250 mg/kg/day, po up to 15 days by microscopic method. The format is ADME, organism-based. The conditions noted are these: in vivo, 360 h. A digest of the protocol: as §1
A further series concerns Plasma. Description: Drug uptake in rat plasma at 5 to 250 mg/kg/day, po up to 15 days by microscopic method. The format is ADME, organism-based. The settings on record: in vivo, 360 h. An outline of the steps:
as §1

Series [7] deals with Liver. Kind of series: Drug level in dog liver microsomes treated with 4-(azetidin-1-yl)-7-methyl-5-(1-methyl-5-(5-(trifluoromethyl)pyridin-2-yl)-1H-pyrazol-4-yl)imidazo[1,5-f][1,2,4]triazine at 1 to 50 uM after 1 hr by LC-MS/MS analysis. The format is ADME, Canis lupus familiaris, microsome. An outline of the steps: (§2)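 Rat, dog or human liver microsomes or hepatocytes (P450 0.35–0.5 µM final) incubated with compound at 1, 10 or 50 µM in 100 mM phosphate buffer with 1 mM NADP regenerating system, 37°C for 1 h; quenched with 4 volumes acetonitrile, centrifuged, supernatant evaporated, reconstituted in 5% aqueous acetonitrile and analysed by reversed-phase LC.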

Series [8] in a line: Drug level in rat hepatocytes treated with 4-(azetidin-1-yl)-7-methyl-5-(1-methyl-5-(5-(trifluoromethyl)pyridin-2-yl)-1H-pyrazol-4-yl)imidazo[1,5-f][1,2,4]triazine at 1 to 50 uM after 1 hr by LC-MS/MS analysis. The format is ADME, cell-based, Hepatocyte. An outline of the steps:
as §2

For series [9], the system named is Liver. Description: Drug level in human liver microsomes treated with 4-(azetidin-1-yl)-7-methyl-5-(1-methyl-5-(5-(trifluoromethyl)pyridin-2-yl)-1H-pyrazol-4-yl)imidazo[1,5-f][1,2,4]triazine at 1 to 50 uM after 1 hr by LC-MS/MS analysis. The format is ADME, microsome. A digest of the protocol:
as §2

The test system of series [10] is Liver. Kind of series: Drug level in rat liver microsomes treated with 4-(azetidin-1-yl)-7-methyl-5-(1-methyl-5-(5-(trifluoromethyl)pyridin-2-yl)-1H-pyrazol-4-yl)imidazo[1,5-f][1,2,4]triazine at 1 to 50 uM after 1 hr by LC-MS/MS analysis. The format is ADME, microsome. An outline of the steps:
as §2

Series [11] can be described thus: Drug level in dog hepatocytes treated with 4-(azetidin-1-yl)-7-methyl-5-(1-methyl-5-(5-(trifluoromethyl)pyridin-2-yl)-1H-pyrazol-4-yl)imidazo[1,5-f][1,2,4]triazine at 1 to 50 uM after 1 hr by LC-MS/MS analysis. The format is ADME, cell-based, Canis lupus familiaris, Hepatocyte. An outline of the steps: as §2
Series [12] can be described thus: Drug level in human hepatocytes treated with 4-(azetidin-1-yl)-7-methyl-5-(1-methyl-5-(5-(trifluoromethyl)pyridin-2-yl)-1H-pyrazol-4-yl)imidazo[1,5-f][1,2,4]triazine at 1 to 50 uM after 1 hr by LC-MS/MS analysis. It counts as ADME, cell-based, Hepatocyte. A digest of the protocol: as §2
In another series the test system is human MDR1. Description: Passive permeability from apical to basolateral side in MDCK cells expressing human MDR1. The conditions noted are these: dog, read-out: permeability. It counts as ADME, cell-based, Canis lupus familiaris.

As to `Cn1ncc(-c2nn(C)c3ncnc(N4CCC4)c23)c1-c1ccc(C(F)(F)F)cc1`, in [1], the logD at 1 h stood at 2.9. Further, the fIC50 in the series listed under Rattus norvegicus [2] stood at 11 nM.
For `Cc1nc(-c2cnn(C)c2-c2ccc(Cl)cn2)c2c(N3CCC3)ncnn12`, the Activity result in the series with Rattus norvegicus [3] and in the series on Rattus norvegicus [5] was “Toxic” each time. Also, the logD at 1 h in [1] was 1.7. Further, in [4], the CLint scaled was 13 mL/min/kg.
`Cc1nc(-c2cnn(C)c2-c2ccc(C(F)(F)F)cc2)c2c(N3CCC3)ncnn12`: the CLint scaled in series [4] was found to be 93 mL/min/kg.
Molecule `CCCc1nn(C)c2c(=O)nc(-c3cc(S(=O)(=O)N4CCN(CC)CC4)ccc3OCC)[nH]c12` gave an IC50 in series [6] of 8.9 nM.
`CNc1ncnn2c(C)nc(-c3cnn(C)c3-c3ccc(C(F)(F)F)cc3)c12`: the Activity entry in the series on Rattus norvegicus [3] and in the series with Rattus norvegicus [5] was “Toxic” each time. In addition, the log distribution coefficient (logD) at 1 h in [1] was determined as 2.8. In series [4], the CLint scaled was determined as 33 mL/min/kg.
Take `CNc1ncnn2c(C)nc(-c3cnn(C)c3-c3ccc(C(F)(F)F)cn3)c12`: the Activity result in the series on Rattus norvegicus [3] was “Non-Toxic”; in the series with Canis familiaris, “Toxic”; in the series on Rattus norvegicus [5], “Non-Toxic”. In series [1], this molecule had a pH-dependent lipophilicity (logD) at 1 h of 1.8. In addition, in series [4], the CLint scaled stood at 9.5 mL/min/kg. Moreover, the Drug uptake entry in the series with Brain and with Plasma was “Active” throughout.
For `Cc1nc(-c2cnn(C)c2-c2ccc(C(F)(F)F)cn2)c2c(N3CC(O)C3)ncnn12`, the Drug metabolism result (with Liver [7]; in series [8]; with Liver [9]; with Liver [10]; in series [11]; in series [12]) was “Metabolite_Detected” in each case.
`Cc1nc(-c2cnn(C)c2-c2ccc(C(F)(F)F)cn2)c2c(NCCC(=O)O)ncnn12`: the Drug metabolism result (in the series on Liver [7]; in series [8]; in the series on Liver [9]; in the series on Liver [10]; in series [11]; in [12]) was “Metabolite_Detected” throughout. Also, the Papp A→B with human MDR1 was found to be 1.1 ×10⁻⁶ cm/s.

Usually logD stands for lipophilicity at a set pH, counting ionised and neutral species. A lower logD goes with lower lipophilicity. A word on the IC50: it is the concentration that gives 50% inhibition. The low end stands for greater potency in that assay, the high end for weaker potency in that assay.
